According to paper PMC7416082 (Journal of Inorganic Biochemistry, 2020):

Assays:
CT DNA = CT DNA binding studies by cyclic voltammetry; parameters: species or system calf; details: for Epa(f), anodic potential / Epc(f), cathodic potential / Epa(b), anodic potential / Epc(b), cathodic potential: Co(II)/Co(I) couple, DMSO/buffer; for Epa(f), anodic potential / Epc(f), cathodic potential: absence of CT DNA; for Epa(b), anodic potential / Epc(b), cathodic potential: presence of CT DNA; for Kr/Kox, ratio of equilibrium DNA-binding constants of reduced and oxidized form: Eq. S3; for ΔEpa = Epa(b) − Epa(f) / ΔEpc = Epc(b) − Epc(f): shift upon addition of CT DNA
[1] = Solubility and stability of the isolated complexes; format: physicochemical
[2] = molecular target: T1, human serum albumin (HSA) (Homo sapiens, UniProt P02768); test: HSA competitive studies with site-markers warfarin and ibuprofen; format: binding; details: for HSA-binding constant K, marker: ibuprofen: presence of ibuprofen; for HSA-binding constant K, marker: warfarin: presence of warfarin
[3] = molecular target: T2, bovine serum albumin (BSA) (Bos taurus, UniProt P02769); test: BSA tryptophan fluorescence quenching; format: binding; details: for K(BSA), SA-binding constant: Scatchard equation; for % relative fluorescence intensity (I/Io, %) of BSA remaining: λem 345 nm, % of the initial BSA fluorescence; for kq(BSA), SA-quenching constant: τo = 10^−8 s
[4] = molecular target: T2, bovine serum albumin (BSA); test: BSA competitive studies with site-markers warfarin and ibuprofen; format: binding; details: for BSA-binding constant K, marker: ibuprofen: presence of ibuprofen; for BSA-binding constant K, marker: warfarin: presence of warfarin; for BSA binding site from competition with site-markers: change of K(BSA) with warfarin / ibuprofen
[5] = molecular target: T1, human serum albumin (HSA); test: HSA tryptophan fluorescence quenching; format: binding; details: for K(HSA), SA-binding constant: Scatchard equation; for % relative fluorescence intensity (I/Io, %) of HSA remaining: λem 340 nm, % of the initial HSA fluorescence; for kq(HSA), SA-quenching constant: τo = 10^−8 s
CT DNA-EB conjugate = test: EB-displacement studies; format: binding, calf; details: for quenching constant kq (EB-DNA): τo = 23 ns
Procedure, shortened: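 CT DNA pre-bound with ethidium bromide in citrate/NaCl buffer, pH 7.0, at room temperature. Test compound was added from a DMSO stock (≤5% v/v DMSO final), and the decrease in EB-DNA emission at 592 nm was monitored. KSV was obtained by Stern-Volmer analysis. kq was calculated from KSV using a literature EB-DNA lifetime τo = 23 ns.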

T2 sequence (P02769 25-607): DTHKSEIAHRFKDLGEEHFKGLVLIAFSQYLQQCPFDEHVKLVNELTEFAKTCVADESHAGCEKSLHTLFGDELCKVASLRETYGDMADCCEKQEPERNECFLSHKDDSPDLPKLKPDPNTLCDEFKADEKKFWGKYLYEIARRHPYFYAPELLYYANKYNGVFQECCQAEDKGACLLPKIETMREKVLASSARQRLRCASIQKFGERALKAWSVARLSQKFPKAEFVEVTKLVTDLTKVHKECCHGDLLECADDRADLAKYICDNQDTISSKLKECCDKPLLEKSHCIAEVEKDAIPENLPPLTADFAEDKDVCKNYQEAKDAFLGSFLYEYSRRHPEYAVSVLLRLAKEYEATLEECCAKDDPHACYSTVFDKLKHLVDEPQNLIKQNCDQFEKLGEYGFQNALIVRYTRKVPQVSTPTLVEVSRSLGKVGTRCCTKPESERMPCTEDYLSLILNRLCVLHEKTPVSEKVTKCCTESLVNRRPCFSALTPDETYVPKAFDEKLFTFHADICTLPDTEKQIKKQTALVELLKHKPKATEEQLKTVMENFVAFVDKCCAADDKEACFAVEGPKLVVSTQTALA
T1 sequence (P02768 25-609): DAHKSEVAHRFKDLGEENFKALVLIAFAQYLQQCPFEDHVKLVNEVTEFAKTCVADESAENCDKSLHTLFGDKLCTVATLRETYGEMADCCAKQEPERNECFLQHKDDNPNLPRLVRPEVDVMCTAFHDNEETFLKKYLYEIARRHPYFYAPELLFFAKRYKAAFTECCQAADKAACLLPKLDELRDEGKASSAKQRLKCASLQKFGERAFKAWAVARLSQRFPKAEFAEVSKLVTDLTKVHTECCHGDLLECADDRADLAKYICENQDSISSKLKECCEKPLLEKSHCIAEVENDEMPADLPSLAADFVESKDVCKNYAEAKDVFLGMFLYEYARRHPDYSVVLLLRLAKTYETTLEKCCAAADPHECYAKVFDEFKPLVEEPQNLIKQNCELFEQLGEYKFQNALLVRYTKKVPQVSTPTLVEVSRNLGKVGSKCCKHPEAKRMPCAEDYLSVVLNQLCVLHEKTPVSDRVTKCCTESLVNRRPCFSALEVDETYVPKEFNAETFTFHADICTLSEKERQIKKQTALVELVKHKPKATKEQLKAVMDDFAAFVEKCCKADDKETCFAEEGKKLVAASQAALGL

Row | Substance | Epa(f), anodic potential (CT DNA) [mV] | Epc(f), cathodic potential (CT DNA) [mV] | Epa(b), anodic potential (CT DNA) [mV] | Epc(b), cathodic potential (CT DNA) [mV] | Kr/Kox, ratio of equilibrium DNA-binding constants of reduced and oxidized form (CT DNA) | ΔEpa = Epa(b) − Epa(f) (CT DNA) | ΔEpc = Epc(b) − Epc(f) (CT DNA) | Solubility [1] | HSA-binding constant K, no marker [2] | HSA-binding constant K, marker: ibuprofen [2] | HSA-binding constant K, marker: warfarin [2] | K(BSA), SA-binding constant [3] | % relative fluorescence intensity (I/Io, %) of BSA remaining [3] [%] | kq(BSA), SA-quenching constant [3] | BSA-binding constant K, no marker [4] | BSA-binding constant K, marker: ibuprofen [4] | BSA-binding constant K, marker: warfarin [4] | K(HSA), SA-binding constant [5] | % relative fluorescence intensity (I/Io, %) of HSA remaining [5] [%] | kq(HSA), SA-quenching constant [5] | also measured
1 | [Co2(μ-indo-O,O′)2(indo-O)2(bipy)2(μ-H2O)]·3.3MeOH [complex 2] | −475 | −712 | −520 | −675 | 0.93 | −45 mV | +37 mV | soluble in DMSO and DMF | 8.82(±0.30) × 10^5 M^−1 | 1.41(±0.09) × 10^5 M^−1 | 4.62(±0.16) × 10^5 M^−1 | 6.77(±0.26) × 10^5 M^−1 | 7.2 | 7.14(±0.12) × 10^13 M^−1 s^−1 | 6.77(±0.26) × 10^5 M^−1 | 3.50(±0.13) × 10^5 M^−1 | 5.48(±0.13) × 10^5 M^−1 | 1.20(±0.05) × 10^6 M^−1 | 5.1 | 8.49(±0.25) × 10^13 M^−1 s^−1 | BSA binding site from competition with site-markers [4]: preference for the Sudlow's site 2 in subdomain IIIA; Stern-Volmer constant KSV (EB-DNA) (CT DNA-EB conjugate): 1.63(±0.05) × 10^5 M^−1; quenching constant kq (EB-DNA) (CT DNA-EB conjugate): 7.07(±0.20) × 10^12 M^−1 s^−1
2 | [Co(indo-O)2(H2O)2(μ-Cl)]n·n(MeOH·H2O) [complex 1] | −495 | −690 | −480 | −700 | 1.04 | +15 mV | −10 mV | soluble in DMSO and DMF | 7.06(±0.31) × 10^5 M^−1 | 2.72(±0.10) × 10^5 M^−1 | 4.18(±0.11) × 10^5 M^−1 | 3.72(±0.12) × 10^5 M^−1 | 33.5 | 1.04(±0.07) × 10^13 M^−1 s^−1 | 3.72(±0.12) × 10^5 M^−1 | 1.56(±0.08) × 10^5 M^−1 | 4.50(±0.24) × 10^5 M^−1 | 7.06(±0.31) × 10^5 M^−1 | 28.8 | 9.01(±0.28) × 10^12 M^−1 s^−1 | BSA binding site from competition with site-markers [4]: preference for the Sudlow's site 2 in subdomain IIIA; Stern-Volmer constant KSV (EB-DNA) (CT DNA-EB conjugate): 1.39(±0.05) × 10^5 M^−1; quenching constant kq (EB-DNA) (CT DNA-EB conjugate): 6.03(±0.23) × 10^12 M^−1 s^−1
3 | [Co(indo-O,O′)2(phen)] [complex 4] | −440 | −720 | −500 | −680 | 0.84 | −60 mV | +40 mV | soluble in DMSO and DMF | 1.20(±0.05) × 10^6 M^−1 | 3.42(±0.11) × 10^5 M^−1 | 5.72(±0.18) × 10^5 M^−1 | 4.27(±0.22) × 10^5 M^−1 | 26.5 | 1.37(±0.06) × 10^13 M^−1 s^−1 | 4.27(±0.22) × 10^5 M^−1 | 1.19(±0.05) × 10^5 M^−1 | 2.23(±0.08) × 10^5 M^−1 | 7.37(±0.35) × 10^5 M^−1 | 21.2 | 1.83(±0.12) × 10^13 M^−1 s^−1 | HSA binding site from competition with site-markers ([2]; change of K(HSA) with warfarin / ibuprofen): evident preference for the Sudlow's site 2 in subdomain IIIA; Stern-Volmer constant KSV (EB-DNA) (CT DNA-EB conjugate): 1.76(±0.04) × 10^5 M^−1; quenching constant kq (EB-DNA) (CT DNA-EB conjugate): 7.65(±0.17) × 10^12 M^−1 s^−1
